ChEMBL document CHEMBL1177700, “Discovery of bishomo(hetero)arylpiperazines as novel multifunctional ligands targeting dopamine D(3) and serotonin 5-HT(1A) and 5-HT(2A) receptors” (J Med Chem, 2010)
The source made the active and inactive calls. The rule behind the calls is not given here.

Tests used:
[1] = target: Voltage-gated inwardly rectifying potassium channel KCNH2 (Homo sapiens, UniProt Q12809); assay: Binding affinity to human ERG expressed in HEK293 cells; assay type: cell-based
[2] = Displacement of [3H]mesulergine from 5HT2C receptor in CRL:(HA) BR albino guinea pig cortex by scintillation spectrometry; parameters: species or system Cavia porcellus
Outline: (§1)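 Radioligand displacement binding gave Ki (nM). Each value is the mean of three determinations, with SD within 10% of the mean.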

[3] = target: 5-hydroxytryptamine receptor 2A (Rattus norvegicus, UniProt P14842); assay: Displacement of [3H]ketanserin from 5HT2A receptor in CRL:CD(SD)BR-COBS rat cortex by scintillation spectrometry
Chain of 5-hydroxytryptamine receptor 2A (P14842 whole entry): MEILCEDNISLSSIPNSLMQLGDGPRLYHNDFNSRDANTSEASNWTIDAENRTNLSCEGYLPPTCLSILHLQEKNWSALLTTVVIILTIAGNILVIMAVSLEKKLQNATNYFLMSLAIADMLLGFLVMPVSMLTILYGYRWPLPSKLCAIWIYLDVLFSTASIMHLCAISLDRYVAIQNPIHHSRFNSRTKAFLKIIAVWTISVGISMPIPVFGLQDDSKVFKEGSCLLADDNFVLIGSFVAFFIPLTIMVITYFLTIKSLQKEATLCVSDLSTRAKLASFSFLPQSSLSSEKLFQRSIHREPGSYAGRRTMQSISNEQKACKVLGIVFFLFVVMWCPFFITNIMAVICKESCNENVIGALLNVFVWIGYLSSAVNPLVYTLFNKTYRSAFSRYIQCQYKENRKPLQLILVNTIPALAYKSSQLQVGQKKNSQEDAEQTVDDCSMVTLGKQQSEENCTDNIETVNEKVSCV

[4] = target: T1, 5-hydroxytryptamine receptor 1A (Rattus norvegicus, UniProt P19327); assay: Displacement of [3H]8OH-DPAT from 5HT1A receptor in rat CRL:CD(SD)BR-COBS hippocampus by scintillation spectrometry; assay type: tissue-based; outline: as §1
T1 sequence (P19327 whole entry): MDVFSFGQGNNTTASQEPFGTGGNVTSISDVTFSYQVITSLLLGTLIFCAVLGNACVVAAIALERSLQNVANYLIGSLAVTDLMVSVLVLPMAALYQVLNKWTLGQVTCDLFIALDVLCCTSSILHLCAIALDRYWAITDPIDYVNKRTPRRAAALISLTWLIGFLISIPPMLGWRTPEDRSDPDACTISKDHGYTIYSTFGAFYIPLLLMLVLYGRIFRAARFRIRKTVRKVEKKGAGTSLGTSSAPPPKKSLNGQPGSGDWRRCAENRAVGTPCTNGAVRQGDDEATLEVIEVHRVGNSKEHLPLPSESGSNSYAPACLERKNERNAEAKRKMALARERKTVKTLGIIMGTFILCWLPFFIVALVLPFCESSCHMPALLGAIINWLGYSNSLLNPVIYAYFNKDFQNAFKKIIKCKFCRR

[5] = target: D(2) dopamine receptor (Rattus norvegicus, UniProt P61169); assay: Displacement of [3H]spiperone from dopamine D2 receptor in CRL:CD(SD)BR-COBS rat striatum by scintillation spectrometry
Chain of D(2) dopamine receptor (P61169 whole entry): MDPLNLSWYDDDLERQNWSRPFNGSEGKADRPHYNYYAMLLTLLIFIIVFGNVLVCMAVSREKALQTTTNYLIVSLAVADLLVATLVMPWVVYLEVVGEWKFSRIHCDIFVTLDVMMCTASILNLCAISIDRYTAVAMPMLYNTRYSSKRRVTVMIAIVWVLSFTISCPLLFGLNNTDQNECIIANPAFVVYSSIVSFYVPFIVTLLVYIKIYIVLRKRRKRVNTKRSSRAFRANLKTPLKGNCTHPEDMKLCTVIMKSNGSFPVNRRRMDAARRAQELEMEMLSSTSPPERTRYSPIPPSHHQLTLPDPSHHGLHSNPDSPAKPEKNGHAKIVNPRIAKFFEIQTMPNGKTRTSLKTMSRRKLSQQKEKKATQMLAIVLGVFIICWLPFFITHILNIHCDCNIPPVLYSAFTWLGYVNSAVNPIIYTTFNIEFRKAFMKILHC

[6] = target: D(1A) dopamine receptor (Rattus norvegicus, UniProt P18901); assay: Displacement of [3H]SCH23390 from dopamine D1 receptor in CRL:CD(SD)BR-COBS rat striatum by scintillation spectrometry
Chain of D(1A) dopamine receptor (P18901 whole entry): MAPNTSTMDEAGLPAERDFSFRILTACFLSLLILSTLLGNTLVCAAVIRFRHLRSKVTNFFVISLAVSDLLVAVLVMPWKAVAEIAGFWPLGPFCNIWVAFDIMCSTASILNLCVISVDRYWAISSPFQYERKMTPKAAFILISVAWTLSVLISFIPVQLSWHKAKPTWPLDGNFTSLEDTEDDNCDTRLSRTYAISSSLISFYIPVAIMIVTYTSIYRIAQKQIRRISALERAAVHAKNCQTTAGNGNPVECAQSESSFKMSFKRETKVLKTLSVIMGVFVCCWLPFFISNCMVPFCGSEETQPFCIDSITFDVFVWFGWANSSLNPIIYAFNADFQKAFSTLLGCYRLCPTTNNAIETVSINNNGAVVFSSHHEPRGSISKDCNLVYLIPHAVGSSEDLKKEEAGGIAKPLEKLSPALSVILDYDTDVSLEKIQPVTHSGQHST

[7] = Partition coefficient, log P of the compound; assay type: physicochemical; conditions: octanol/water
[8] = Lipophilicity, log D at pH 7.4; assay type: physicochemical; conditions: buffer
[9] = AUC (0 to 6 hrs) in NMRI mouse at 3 mg/kg, ip; assay type: ADME, organism-based; parameters: time < 6 hr, dose 3 mg/kg, route intraperitoneal; conditions: plasma
Outline: (§2)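 Mice received a single 3 mg/kg ip dose, and plasma concentrations were measured over time. […] Cmax, Tmax and T1/2 were taken from the plasma level profiles.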

[10] = tested on: Mus musculus; assay: Antipsychotic activity in NMRI mouse assessed as reduction of PCP-induced locomotor activity at 10 mg/kg, ip administered 30 mins prior to testing measured for 60 mins; assay type: functional, organism-based; parameters: dose 10 mg/kg
[11] = tested on: Mus musculus; assay: Antipsychotic activity in NMRI mouse assessed as inhibition of PCP-induced locomotor activity at 3 mg/kg, ip administered 30 mins prior to testing measured for 60 mins; assay type: functional, organism-based; parameters: dose 3 mg/kg
[12] = Cmax in NMRI mouse at 3 mg/kg, ip; assay type: ADME, organism-based; parameters: dose 3 mg/kg, route intraperitoneal; conditions: in vivo; outline: as §2
[13] = Tmax in NMRI mouse at 3 mg/kg, ip; assay type: ADME, organism-based; parameters: dose 3 mg/kg, route intraperitoneal; conditions: in vivo; outline: as §2
[14] = tested on: Mus musculus; assay: Antipsychotic activity in NMRI mouse assessed as increase of MK-801-induced locomotor activity at 1 mg/kg, ip administered 30 mins prior to testing measured for 60 mins; assay type: functional, organism-based; parameters: dose 1 mg/kg
[15] = tested on: Mus musculus; assay: Antipsychotic activity in ip dosed NMRI mouse assessed as reduction in methamphetamine-induced locomotor activity administered 30 mins prior to testing measured for 60 mins; assay type: functional
Outline: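 Mice were made hyperactive by methamphetamine pretreatment, then dosed with the compound. Read-out was locomotor hypermotility. Doses ranged from 0.3 to 30 mg/kg.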

[16] = tested on: Mus musculus; assay: Antipsychotic activity in ip dosed NMRI mouse assessed as reduction in spontaneous exploratory locomotor activity administered 30 mins prior to testing measured for 60 mins; assay type: functional
[17] = tested on: Mus musculus; assay: Antipsychotic activity in NMRI mouse assessed as reduction in MK-801-induced locomotor activity at 10 mg/kg, ip administered 30 mins prior to testing measured for 60 mins; assay type: functional; conditions: route intraperitoneal
[18] = tested on: Mus musculus; assay: Antipsychotic activity in NMRI mouse assessed as reduction in spontaneous exploratory locomotor activity at 30 mg/kg, ip administered 30 mins prior to testing measured for 60 mins; assay type: functional; conditions: route intraperitoneal
[19] = Half life in NMRI mouse at 3 mg/kg, ip; assay type: ADME, organism-based; parameters: dose 3 mg/kg, route intraperitoneal; conditions: in vivo; outline: as §2
[20] = tested on: Mus musculus; assay: Antipsychotic activity in NMRI mouse assessed as increase of methamphetamine-induced locomotor activity at 0.3 mg/kg, ip administered 30 mins prior to testing measured for 60 mins; assay type: functional, organism-based; parameters: dose 0.3 mg/kg
[21] = tested on: Mus musculus; assay: Antipsychotic activity in NMRI mouse assessed as increase of spontaneous exploratory locomotor activity at 1 mg/kg, ip administered 30 mins prior to testing measured for 60 mins; assay type: functional
[22] = tested on: Mus musculus; assay: Antipsychotic activity in NMRI mouse assessed as reduction in MK-801-induced locomotor activity at 30 mg/kg, ip administered 30 mins prior to testing measured for 60 mins; assay type: functional; conditions: route intraperitoneal
[23] = tested on: Mus musculus; assay: Antipsychotic activity in NMRI mouse assessed as reduction in spontaneous exploratory locomotor activity at 10 mg/kg, ip administered 30 mins prior to testing measured for 60 mins; assay type: functional; conditions: route intraperitoneal
[24] = tested on: Mus musculus; assay: Antipsychotic activity in NMRI mouse assessed as reduction in methamphetamine-induced locomotor activity at > 30 mg/kg, ip administered 30 mins prior to testing measured for 60 mins; assay type: functional; conditions: route intraperitoneal

Chain of Voltage-gated inwardly rectifying potassium channel KCNH2 (Q12809 whole entry): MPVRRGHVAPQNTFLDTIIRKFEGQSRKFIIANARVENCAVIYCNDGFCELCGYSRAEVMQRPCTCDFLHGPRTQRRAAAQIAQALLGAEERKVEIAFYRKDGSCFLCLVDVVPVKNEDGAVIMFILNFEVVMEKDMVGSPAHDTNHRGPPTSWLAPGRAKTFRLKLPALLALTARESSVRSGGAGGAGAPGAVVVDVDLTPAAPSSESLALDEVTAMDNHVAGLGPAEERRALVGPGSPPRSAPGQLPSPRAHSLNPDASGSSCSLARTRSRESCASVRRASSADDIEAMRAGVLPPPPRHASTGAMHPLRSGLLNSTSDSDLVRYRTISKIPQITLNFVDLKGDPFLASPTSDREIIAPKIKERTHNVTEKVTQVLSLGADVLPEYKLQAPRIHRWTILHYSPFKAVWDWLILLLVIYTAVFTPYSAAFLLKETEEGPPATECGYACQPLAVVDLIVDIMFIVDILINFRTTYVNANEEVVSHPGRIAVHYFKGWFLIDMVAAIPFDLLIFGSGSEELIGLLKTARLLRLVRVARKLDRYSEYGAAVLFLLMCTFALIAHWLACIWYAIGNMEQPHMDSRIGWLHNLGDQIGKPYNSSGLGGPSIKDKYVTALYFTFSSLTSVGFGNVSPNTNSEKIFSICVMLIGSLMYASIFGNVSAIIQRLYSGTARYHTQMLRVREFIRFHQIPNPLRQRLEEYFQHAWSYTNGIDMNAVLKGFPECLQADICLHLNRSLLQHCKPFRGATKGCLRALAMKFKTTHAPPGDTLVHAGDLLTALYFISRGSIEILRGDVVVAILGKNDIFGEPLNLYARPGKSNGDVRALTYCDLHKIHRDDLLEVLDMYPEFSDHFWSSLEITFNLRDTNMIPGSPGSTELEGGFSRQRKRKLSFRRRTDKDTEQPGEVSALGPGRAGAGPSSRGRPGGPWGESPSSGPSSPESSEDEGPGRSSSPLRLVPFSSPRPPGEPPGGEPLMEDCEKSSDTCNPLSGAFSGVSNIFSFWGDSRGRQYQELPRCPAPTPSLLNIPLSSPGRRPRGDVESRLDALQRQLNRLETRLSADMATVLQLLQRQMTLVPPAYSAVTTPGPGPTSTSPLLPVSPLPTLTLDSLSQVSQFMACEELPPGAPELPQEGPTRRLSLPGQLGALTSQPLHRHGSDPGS

| Compound | Ki [1] [nM] | Ki [2] [nM] | Ki [3] [nM] | Ki [4] [nM] | Ki [5] [nM] | Ki [6] [nM] | logP [7] | logD [8] | AUC(0-t) at 6 h [9] [ng·h/mL] | Activity [10] | Activity [11] | Cmax [12] [ng/mL] | Tmax [13] [min] | other results |
| --- | --- | --- | --- | --- | --- | --- | --- | --- | --- | --- | --- | --- | --- | --- |
| Cc1cccc(N2CCN(CCCCCCN3CCN(c4cccc(C)c4)CC3)CC2)c1 | 2200 | 120 | 20 | 48 | 70 | > 1000 | 5 | 4.03 | – | – | – | – | – | – |
| Cc1cccc(N2CCN(CCCCCCN3CCN(c4cccc(C)n4)CC3)CC2)c1 | – | 68 | 6 | 11 | 33 | > 1000 | 4.62 | 2.46 | 243 | Active | Active | 58 | 120 | Activity [14]: Active |
| CN1CCN(C2=Nc3cc(Cl)ccc3Nc3ccccc32)CC1 [CLOZAPINE] | – | – | – | – | – | – | – | – | – | Active | Active | – | – | ED50 [15]: 2.5 mg/kg; ED50 [16]: 2.4 mg/kg |
| Cc1cccc(N2CCN(CCCCCCN3CCN(c4ccnc5ccccc45)CC3)CC2)c1 | 900 | – | – | – | – | – | 6.23 | 3.67 | – | – | – | – | – | – |
| c1ccc(N2CCN(CCCCCCN3CCN(c4ccnc5ccccc45)CC3)CC2)cc1 | 3800 | > 1000 | 34 | 49 | 41 | > 1000 | 5.61 | 3.1 | – | – | – | – | – | – |
| Cc1cccc(N2CCN(CCCCCCN3CCN(c4ccccc4)CC3)CC2)n1 | – | 309 | 25 | 8 | 24 | > 1000 | 3.99 | 1.89 | 362 | Active | Active | 121 | 18 | Activity [17]: 10 mg/kg; Activity [18]: 30 mg/kg; half-life [19]: 150 min |
| O=C1CCc2ccc(OCCCCN3CCN(c4cccc(Cl)c4Cl)CC3)cc2N1 [ARIPIPRAZOLE] | – | – | – | – | – | – | – | – | – | Active | Active | – | – | ED50 [16]: 2.5 mg/kg |
| c1ccc(N2CCN(CCCCCCN3CCN(c4ccccn4)CC3)CC2)nc1 | > 10000 | > 1000 | 45 | 16 | 159 | > 1000 | 3.39 | 1.33 | 84 | Active | Active | 26 | 60 | Activity [18]: 30 mg/kg |
| Cc1cccc(N2CCN(CCCCNC(=O)c3cc4ccccc4o3)CC2)c1 | – | 206 | – | – | 4.5 | 263 | – | – | 128 | Active | Active | 155 | 30 | – |
| Cc1cccc(N2CCN(CCCCCCN3CCN(c4ccccn4)CC3)CC2)c1 | 8700 | 150 | 10 | 2 | 44 | > 1000 | 4.23 | 2.72 | – | Active | Active | – | – | Activity [20]: Active; Activity [21]: inactive |
| COc1cccc(N2CCN(CCCCCCN3CCN(c4cccc(OC)c4)CC3)CC2)c1 | 2400 | 303 | 28 | 8 | 27 | > 1000 | 4.19 | 3.25 | – | – | – | – | – | – |
| c1ccc(N2CCN(CCCCCCN3CCN(c4ccccn4)CC3)CC2)cc1 | 13000 | > 1000 | 39 | 30 | 34 | > 1000 | 3.61 | 2.14 | 58 | Active | Active | 50 | 60 | Activity [22]: 30 mg/kg; Activity [23]: 10 mg/kg |
| COc1cccc(N2CCN(CCCCCCN3CCN(c4cccc(Cl)c4)CC3)CC2)c1 | 1200 | 92 | 7 | 1 | 4 | > 1000 | 4.7 | 3.89 | – | – | – | – | – | – |
| O=C(CCCN1CCC(O)(c2ccc(Cl)cc2)CC1)c1ccc(F)cc1 [HALOPERIDOL] | – | – | – | – | – | – | – | – | – | Active | Active | – | – | ED50 [16]: 0.08 mg/kg |
| Cc1cccc(N2CCN(CCCCCCN3CCN(c4ccccc4)CC3)CC2)c1 | 3800 | 182 | 10 | 19 | 20 | > 1000 | 4.45 | 3.53 | 147 | Active | Active | 41 | 30 | Activity [18]: 30 mg/kg |
| Clc1cccc(N2CCN(CCCCCCN3CCN(c4cccc(Cl)c4)CC3)CC2)c1 | 300 | 504 | 98 | 16 | 11 | > 1000 | 5.35 | 4.58 | – | – | – | – | – | – |
| c1ccc(N2CCN(CCCCCCN3CCN(c4ccccc4)CC3)CC2)cc1 | 8000 | > 1000 | 31 | 3 | 1 | > 1000 | 3.83 | 2.96 | 198 | Active | Active | 71 | 30 | Activity [24]: >30 mg/kg; Activity [23]: 10 mg/kg |
